{"source": "ChEMBL document CHEMBL4616671", "about": "“Identification of N-Phenyl-7H-pyrrolo[2,3-d]pyrimidin-4-amine Derivatives as Novel, Potent, and Selective NF-κB Inducing Kinase (NIK) Inhibitors for the Treatment of Psoriasis” (J Med Chem, 2020)", "key": {"[1]": {"experiment": "Volume of distribution in Sprague-Dawley rat at 1 mg/kg, iv administered as single bolus dose by LC-MS/MS analysis", "type": "ADME, organism-based", "conditions": "in vivo", "how_it_was_run": "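SD rats, 3 per group. Single IV bolus at 1 mg/kg in DMSO:PEG200:saline 20:20:60 (0.2 mg/mL), or oral gavage at 10 mg/kg as suspension in 0.5% CMC-Na/0.2% Tween 80 (1 mg/mL). Plasma protein-precipitated with acetonitrile containing internal standards, then quantified by LC-MS/MS. Parameters derived by noncompartmental analysis. Mean ± SD.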"}, "Homo sapiens [2]": {"species": "Homo sapiens", "experiment": "Selectivity ratio of IC50 for human ACK1 to IC50 for human NIK"}, "[3]": {"experiment": "Intrinsic clearance in human liver microsomes assessed per mg of protein incubated for 10 mins followed by potassium phosphate buffer addition and measured after 5 to 60 mins by LC-MS/MS analysis", "type": "ADME, Microsome", "conditions": "read-out: CLH", "how_it_was_run": "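Rat, dog, monkey or human liver microsomes pre-incubated with compound at 37 °C for 10 min; reaction started after pre-warming and stopped at 5, 15, 30, 60 min with chilled quench containing tolbutamide and labetalol. No-cofactor control in 100 mM potassium phosphate for 60 min. LC-MS/MS analysis; first-order fit: k = −slope, T1/2 = 0.693/k, CLint = k/microsomal protein concentration.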"}, "[4]": {"biological_target": "Mitogen-activated protein kinase kinase kinase 14 (Mus musculus) (UniProt Q9WUL6)", "sequence (Q9WUL6 whole entry)": "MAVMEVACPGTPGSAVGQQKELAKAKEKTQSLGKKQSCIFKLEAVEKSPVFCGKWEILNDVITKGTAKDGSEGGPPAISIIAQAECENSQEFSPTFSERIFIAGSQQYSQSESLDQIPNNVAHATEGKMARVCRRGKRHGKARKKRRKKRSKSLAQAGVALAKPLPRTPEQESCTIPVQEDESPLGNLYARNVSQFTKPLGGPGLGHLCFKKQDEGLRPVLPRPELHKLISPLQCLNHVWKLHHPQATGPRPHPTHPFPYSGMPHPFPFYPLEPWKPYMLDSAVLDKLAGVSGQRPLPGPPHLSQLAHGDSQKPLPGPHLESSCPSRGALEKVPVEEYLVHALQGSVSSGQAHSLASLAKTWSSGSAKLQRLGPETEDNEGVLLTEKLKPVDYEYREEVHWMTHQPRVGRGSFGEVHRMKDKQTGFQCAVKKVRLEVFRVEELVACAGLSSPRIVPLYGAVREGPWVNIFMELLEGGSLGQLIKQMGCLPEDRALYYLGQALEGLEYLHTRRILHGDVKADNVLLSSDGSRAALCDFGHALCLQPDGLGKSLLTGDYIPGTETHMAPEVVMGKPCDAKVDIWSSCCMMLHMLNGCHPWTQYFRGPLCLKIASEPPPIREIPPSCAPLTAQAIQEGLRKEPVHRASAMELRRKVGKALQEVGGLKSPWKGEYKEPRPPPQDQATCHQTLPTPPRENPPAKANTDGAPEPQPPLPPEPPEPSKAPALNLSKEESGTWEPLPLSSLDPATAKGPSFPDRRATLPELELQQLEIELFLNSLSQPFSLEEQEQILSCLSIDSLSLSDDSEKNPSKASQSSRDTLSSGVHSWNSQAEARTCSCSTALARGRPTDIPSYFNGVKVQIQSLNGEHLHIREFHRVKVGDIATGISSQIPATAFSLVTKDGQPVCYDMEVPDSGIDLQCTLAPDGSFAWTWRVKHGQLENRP", "experiment": "Inhibition of NIK in mouse J774 cells assessed as reduction in LPS-induced IL6 mRNA level by SYBR green dye-based quantitative PCR analysis", "type": "cell-based", "how_it_was_run": "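LPS-stimulated J774 macrophages; mRNA quantified by qPCR using 4 µL cDNA plus 16 µL master mix per reaction. Mean ± SD of three biological replicates; significance by two-tailed Student's t-test against the model group.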"}, "T-cell [5]": {"system": "T-cell", "experiment": "Antiinflammatory activity in mouse T cells assessed as inhibition of conA-induced induced T cell proliferation at 0.4 uM incubated for 48 hrs by CCK8 assay relative to control", "type": "functional"}, "Mus musculus [6]": {"system": "Mus musculus", "experiment": "Suppression of IMQ-induced psoriasis in C57 mouse assessed as reduction in spleen index at 120 mg/kg, ig administered once daily starting from day 3 post IMQ-challenge and measured 2 days post-last dose of IMQ", "type": "functional, organism-based", "how_it_was_run": "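IMQ-induced C57 mice (5% cream daily 7 days; i.g. daily from day 3 at the stated dose, n = 6). Spleen weighed per mouse at end of study.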"}, "[7]": {"experiment": "Oral bioavailability in Sprague-Dawley rat at 10 mg/kg administered via gavage by LC-MS/MS analysis", "type": "ADME, organism-based", "conditions": "in vivo"}, "T-cell [8]": {"system": "T-cell", "experiment": "Antiinflammatory activity in mouse T cells assessed as inhibition of conA-induced induced T cell proliferation at 2 uM incubated for 48 hrs by CCK8 assay relative to control", "type": "functional"}, "[9]": {"experiment": "AUC (0 to infinity) in Sprague-Dawley rat at 1 mg/kg, iv administered as single bolus dose by LC-MS/MS analysis", "type": "ADME, organism-based", "design": "dose 1 mg/kg, time infinity, route intravenous", "conditions": "in vivo", "how_it_was_run": "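Single IV bolus in SD rats, 3 per group, in DMSO:PEG200:saline 20:20:60 (v/v/v), 0.2 mg/mL. Plasma protein-precipitated with ACN containing internal standards, then quantified by LC-MS/MS. AUC0-∞ from concentration-time profiles by linear trapezoidal rule, noncompartmental analysis. Mean ± SD of three rats.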"}, "[10]": {"experiment": "Initial plasma concentration in Sprague-Dawley rat at 1 mg/kg, iv administered as single bolus dose by LC-MS/MS analysis", "type": "ADME, organism-based"}, "[11]": {"biological_target": "Mitogen-activated protein kinase kinase kinase 14 (Homo sapiens, UniProt Q99558)", "sequence (Q99558 whole entry, looked up)": "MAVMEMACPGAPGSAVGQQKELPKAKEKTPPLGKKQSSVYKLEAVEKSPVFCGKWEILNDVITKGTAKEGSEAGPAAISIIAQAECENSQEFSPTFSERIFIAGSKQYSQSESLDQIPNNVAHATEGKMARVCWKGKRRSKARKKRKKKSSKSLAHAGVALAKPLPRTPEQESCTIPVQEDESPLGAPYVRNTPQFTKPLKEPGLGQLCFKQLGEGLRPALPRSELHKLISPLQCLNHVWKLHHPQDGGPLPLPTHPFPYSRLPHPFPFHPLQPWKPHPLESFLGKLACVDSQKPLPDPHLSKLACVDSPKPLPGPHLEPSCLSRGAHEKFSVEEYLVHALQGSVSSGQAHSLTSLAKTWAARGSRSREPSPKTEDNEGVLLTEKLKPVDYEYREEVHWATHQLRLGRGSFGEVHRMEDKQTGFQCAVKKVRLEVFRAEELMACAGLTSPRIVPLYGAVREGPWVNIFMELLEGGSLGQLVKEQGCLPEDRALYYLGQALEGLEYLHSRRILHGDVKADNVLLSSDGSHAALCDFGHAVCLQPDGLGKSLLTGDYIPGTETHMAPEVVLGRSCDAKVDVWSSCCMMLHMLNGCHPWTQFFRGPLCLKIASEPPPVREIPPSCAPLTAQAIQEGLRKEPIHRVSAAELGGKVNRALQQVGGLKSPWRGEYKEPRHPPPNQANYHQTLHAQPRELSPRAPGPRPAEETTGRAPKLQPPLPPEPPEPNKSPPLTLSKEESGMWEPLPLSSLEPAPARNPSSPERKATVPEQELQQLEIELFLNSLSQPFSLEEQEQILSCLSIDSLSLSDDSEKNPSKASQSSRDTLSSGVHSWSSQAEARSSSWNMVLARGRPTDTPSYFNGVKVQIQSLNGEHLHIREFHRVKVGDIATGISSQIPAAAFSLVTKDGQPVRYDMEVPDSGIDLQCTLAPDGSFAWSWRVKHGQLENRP", "experiment": "Inhibition of NIK in human BEAS2B cells assessed as reduction in LPS-induced IL-6 level preincubated for 8 hrs followed by LPS stimulation and measured after 24 hrs by ELISA", "type": "cell-based", "how_it_was_run": "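BEAS-2B cells were grown in DMEM with 10% FBS, seeded at 5000 cells/well, and cultured 24 h at 37 °C in 5% CO2. Compounds were given at 7 concentrations from 10 μM to 0.014 μM (3 replicate wells), with dexamethasone as positive control. After 8 h, LPS (20 μg/mL solution) was added for 24 h. Supernatant IL-6 was read by human IL-6 ELISA; two biological replicates.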"}, "Mus musculus [12]": {"system": "Mus musculus", "experiment": "Suppression of epidermal and dermal cell proliferation in C57 mouse model of IMQ-induced psoriasis assessed as reduction in Ki67 expression in back skin psoriatic lesions at 60 mg/kg, ig administered starting from day 3 post IMQ-challenge and measured 2 days post-last dose of IMQ by immunohistochemical analysis relative to control", "type": "functional", "conditions": "C57, topical", "how_it_was_run": "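C57 mice given 5% imiquimod cream on back skin q.d. for seven days. Gavage q.d. at 60 or 120 mg/kg from day 3, n = 6 per group. Back-skin frozen sections (6 µm) stained for Ki67 by IHC. % Ki67+ of total cells quantified and normalized to IMQ-only model group. Two-tailed t-test, mean ± SD.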"}, "[13]": {"experiment": "Intrinsic hepatic clearance in dog", "type": "ADME, Canis lupus familiaris", "conditions": "in vivo", "how_it_was_run": "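Scaled from microsomal intrinsic clearance: CLint,in vitro × microsomal protein per g liver × liver weight per kg body weight.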"}, "[14]": {"biological_target": "NT-3 growth factor receptor (Homo sapiens, UniProt Q16288)", "sequence (Q16288 whole entry)": "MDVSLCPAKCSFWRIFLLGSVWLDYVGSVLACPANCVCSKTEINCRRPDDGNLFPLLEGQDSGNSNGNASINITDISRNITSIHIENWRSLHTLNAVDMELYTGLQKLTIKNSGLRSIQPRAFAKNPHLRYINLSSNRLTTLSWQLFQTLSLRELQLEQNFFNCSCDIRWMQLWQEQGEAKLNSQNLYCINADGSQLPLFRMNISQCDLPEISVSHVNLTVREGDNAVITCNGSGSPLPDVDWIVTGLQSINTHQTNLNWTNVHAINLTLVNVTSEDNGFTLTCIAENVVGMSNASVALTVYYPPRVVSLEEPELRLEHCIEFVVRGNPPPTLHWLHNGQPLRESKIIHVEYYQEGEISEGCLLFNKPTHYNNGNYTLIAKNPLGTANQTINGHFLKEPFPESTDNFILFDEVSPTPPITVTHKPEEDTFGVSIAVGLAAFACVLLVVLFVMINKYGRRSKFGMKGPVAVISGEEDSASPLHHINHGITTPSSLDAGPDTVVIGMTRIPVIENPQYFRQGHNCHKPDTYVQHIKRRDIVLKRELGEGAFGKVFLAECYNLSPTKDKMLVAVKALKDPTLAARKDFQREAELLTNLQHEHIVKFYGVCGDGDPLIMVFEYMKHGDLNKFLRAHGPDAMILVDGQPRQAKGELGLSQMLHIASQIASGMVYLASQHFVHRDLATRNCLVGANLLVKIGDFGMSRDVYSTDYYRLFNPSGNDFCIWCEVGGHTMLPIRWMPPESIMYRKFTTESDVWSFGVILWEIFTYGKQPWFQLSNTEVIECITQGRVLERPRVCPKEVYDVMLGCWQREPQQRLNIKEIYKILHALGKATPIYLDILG", "experiment": "Inhibition of human TRKC using poly[Glu:Tyr] (4:1) as substrate in presence of [gamma33P]ATP by hotspot assay"}, "Homo sapiens [15]": {"species": "Homo sapiens", "experiment": "Selectivity ratio of IC50 for human TRKC to IC50 for human NIK"}}, "note": "Calls of active or inactive are those of the source. No cut-off for these calls is given here."}
{"smiles": "CC(O)(C#Cc1ccc(N2CCOCC2)c(Nc2ncnc3[nH]ccc23)c1)c1nccs1", "note": "(racemic)", "values": [{"measurement": "Vd", "setting": "[1]", "result": 2.73, "unit": "L/kg"}, {"measurement": "Ratio IC50", "setting": "Homo sapiens [2]", "result": "4 to 20"}, {"measurement": "microsomal CLint", "setting": "[3]", "result": 32.4, "unit": "µL/min/mg"}, {"measurement": "inhibition", "setting": "[4]", "result": "Active"}, {"measurement": "inhibition at 0.4 µM", "setting": "T-cell [5]", "result": 36, "unit": "%"}, {"measurement": "inhibition", "setting": "Mus musculus [6]", "result": "Active"}, {"measurement": "bioavailability", "setting": "[7]", "result": 64, "unit": "%"}, {"measurement": "inhibition at 2 µM", "setting": "T-cell [8]", "result": 62.3, "unit": "%"}, {"measurement": "AUC(0-inf)", "setting": "[9]", "result": 419, "unit": "ng·h/mL"}, {"measurement": "C0", "setting": "[10]", "result": 377, "unit": "ng/mL"}, {"measurement": "inhibition", "setting": "[11]", "result": "Dose-dependent effect"}, {"measurement": "inhibition in vivo at 60 mg/kg", "setting": "Mus musculus [12]", "result": 55, "unit": "%"}, {"measurement": "CLH", "setting": "[13]", "result": 62.4, "unit": "mL/min/kg"}, {"measurement": "IC50", "setting": "[14]", "result": 50.1, "unit": "nM"}, {"measurement": "Ratio IC50", "setting": "Homo sapiens [15]", "result": "4 to 20"}]}
